What all share (format): functional
The subject of one experiment is Bacillus subtilis. Kind of experiment: Antibacterial activity against Bacillus subtilis. Summed up: (§1)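 Broth-based antibacterial test run in LB broth, with puramycin as the reference agent.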
A further experiment relates to Saccharomyces cerevisiae. Kind of experiment: Antifungal activity against Saccharomyces cerevisiae. In a few lines:
(§2)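 Yeasts were tested in YPD broth, with amphotericin B as the reference antifungal.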

The test system of another experiment is Candida albicans. Kind of experiment: Antifungal activity against Candida albicans ATCC 90028. In a few lines:
as §2

The nature of experiment [1]: Antibacterial activity against Staphylococcus albus. In a few lines:
as §1

The test system of the next experiment is Escherichia coli. As to the kind of experiment: Antibacterial activity against Escherichia coli ESS K12. Summed up: as §1

Consider five molecules from ChEMBL document CHEMBL1141423, “Antimicrobial ambiguines from the cyanobacterium Fischerella sp. collected in Israel” (2007).

Each structure is given as a SMILES string. In brackets after ≈: the same amount, converted by molar mass.

By MIC is commonly meant the lowest concentration that inhibits growth of the organism. Low readings indicate greater potency, high ones weaker potency.

Take `[C-]#[N+][C@@H]1[C@@H]2c3c(C(C)(C)C=C)[nH]c4cccc(c34)C(C)(C)[C@H]2CC[C@]1(C)C=C`: the MIC in the experiment on Bacillus subtilis amounted to 1.25 µg/mL (≈ 3.36 µM); with Saccharomyces cerevisiae, 5 µg/mL (≈ 13.4 µM); in the experiment on Candida albicans, 6.25 µg/mL (≈ 16.8 µM); in experiment [1], 0.625 µg/mL (≈ 1.68 µM); against Escherichia coli, 10 µg/mL (≈ 26.8 µM).

For `C=C[C@@]1(C)CC[C@@H]2C(C)(C)c3cccc4[nH]c5c(c34)[C@@]2(O)[C@]1(C#N)[C@H]1O[C@H]1C5(C)C` [AMBIGUINE I ISONITRILE], the MIC in the experiment with Bacillus subtilis turned out to be 0.312 µg/mL (≈ 0.775 µM); in the experiment with Saccharomyces cerevisiae, 0.312 µg/mL (≈ 0.775 µM); in the experiment with Candida albicans, 0.39 µg/mL (≈ 0.969 µM); in experiment [1], 0.078 µg/mL (≈ 0.194 µM); with Escherichia coli, 2.5 µg/mL (≈ 6.21 µM).

Regarding `C[C@@H]1[C@H](O)[C@@H](C)/C=C/C=C/C=C/C=C/C=C/C=C/C=C/[C@H](O[C@@H]2O[C@H](C)[C@@H](O)[C@H](N)[C@@H]2O)C[C@@H]2O[C@](O)(C[C@@H](O)C[C@@H](O)[C@H](O)CC[C@@H](O)C[C@@H](O)CC(=O)O[C@H]1C)C[C@H](O)[C@H]2C(=O)O` [AMPHOTERICIN B], 1.56 µg/mL (≈ 1.69 µM) was the least that counted as inhibitory with Candida albicans (MIC).

As to `COc1ccc(C[C@H](N)C(=O)N[C@H]2[C@@H](O)[C@H](n3cnc4c(N(C)C)ncnc43)O[C@@H]2CO)cc1` [PUROMYCIN], the MIC against Saccharomyces cerevisiae turned out to be 0.312 µg/mL (≈ 0.662 µM).

For the molecule `CN[C@@H]1[C@H](O[C@H]2[C@H](O[C@H]3[C@H](O)[C@@H](O)[C@H](N=C(N)N)[C@@H](O)[C@@H]3N=C(N)N)O[C@@H](C)[C@]2(O)C=O)O[C@@H](CO)[C@H](O)[C@H]1O` [STREPTOMYCIN], the MIC came to 2.5 µg/mL (≈ 4.3 µM) against Bacillus subtilis, 0.156 µg/mL (≈ 0.268 µM) in experiment [1] and 0.312 µg/mL (≈ 0.536 µM) against Escherichia coli.
